Results reported in ChEMBL document CHEMBL5032502, “Syntheses, Biological Evaluations, and Mechanistic Studies of Benzo[c][1,2,5]oxadiazole Derivatives as Potent PD-L1 Inhibitors with In Vivo Antitumor Activity” (J Med Chem, 2021).
Calls of active or inactive are those of the source. The calls are words filed in the database; no cut-off is given here.

Legend:
[1] = target: Programmed cell death protein 1/Programmed cell death 1 ligand 1 (Homo sapiens, UniProt Q9NZQ7); test: Inhibition of human PD-1/PD-L1 interaction assessed as blockade activity incubated for 15 mins by HTRF assay; assay type: protein-complex assay
Outline: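 Tag1-PD-L1 and Tag2-PD-1 proteins preincubated with compound (0.1 nM to 10 μM, triplicate) 15 min at room temperature, then anti-Tag1-Eu³⁺/anti-Tag2-XL665 added for 2 h at room temperature. Excitation 337 nm, emission 665 and […]. Signal taken as 665/615 ratio ×10 000; IC50 fitted from inhibition rates.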

[2] = Half life in Sprague-Dawley rat at 9 mg/kg, iv measured upto 24 hrs by LC-MS analysis; assay type: ADME, organism-based; settings: in vivo
Outline: (§1)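 Male animals fasted 12 h before dosing. Plasma levels measured by LC-MS, with the prodrug quantified as the parent acid. Mean ± SEM, n = 3.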

[3] = Clearance in Sprague-Dawley rat at 9 mg/kg, iv measured upto 24 hrs by LC-MS analysis; assay type: ADME, organism-based; settings: in vivo; outline: as §1
[4] = Half life in Sprague-Dawley rat at 45 mg/kg, po measured upto 24 hrs by LC-MS analysis; assay type: ADME, organism-based; settings: in vivo; outline: as §1
[5] = Tmax in Sprague-Dawley rat at 45 mg/kg, po measured upto 24 hrs by LC-MS analysis; assay type: ADME, organism-based; settings: in vivo
Outline: (§2)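 Male Sprague-Dawley rats or C57BL/6 mice fasted 12 h before dosing, given oral (po) or intravenous (iv) doses. Plasma levels measured by LC-MS. Parameters reported as mean ± SEM, n = 3.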

[6] = Cmax in Sprague-Dawley rat at 45 mg/kg, po measured upto 24 hrs by LC-MS analysis; assay type: ADME, organism-based; set-up: route oral, dose 45 mg/kg, time <=24; settings: in vivo; outline: as §1
[7] = Acute toxicity in C57BL/6 mouse assessed as mortality at 2000 mg/kg, po observed for 30 days; assay type: organism-based; settings: in vivo, 720 h, time 30 day
Outline: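 Healthy C57BL/6 mice got a single oral 2000 mg/kg dose. Mortality and body weight were then recorded over a 30-day observation period.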

[8] = Subacute toxicity in C57BL/6 mouse assessed as mortality at 2000 mg/kg, po observed for 30 days; assay type: organism-based; settings: in vivo, 720 h, time 30 day
[9] = Toxicity in C57BL/6 mouse assessed as effect on AST level at 2000 mg/kg, po observed for 30 days; assay type: organism-based; settings: in vivo, 720 h, time 30 day
[10] = Toxicity in C57BL/6 mouse assessed as effect on ALT level at 2000 mg/kg, po observed for 30 days; assay type: organism-based; settings: in vivo, 720 h, time 30 day
[11] = Toxicity in C57BL/6 mouse assessed as effect on BUN level at 2000 mg/kg, po observed for 30 days; assay type: organism-based; settings: in vivo, 720 h, time 30 day
B16-F10 = test: Antitumor activity against mouse B16-F10 cells implanted in C57BL/6 mouse assessed as tumor growth inhibition at 45 mg/kg, po measured after 18 days; assay type: functional; settings: 432 h, time 18 day, read-out: TGI
Outline: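 Female C57BL/6J mice, 8 weeks old, injected dorsally with 1 × 10⁶ B16-F10 cells in PBS. Daily oral gavage started the same day (day 1), in 0.5% CMC-Na vehicle. Tumour size and body weight recorded daily, volume = 0.5 × L × W². Sacrifice on day 18, tumours excised and weighed. TGI = (1 − Vt/Vv) × 100.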

MC-38 [12] = test: Antitumor activity against mouse MC38 cells implanted in C57BL/6 mouse assessed as tumor growth inhibition at 50 mg/kg, po measured after 14 days; assay type: functional; settings: MC-38, po, 336 h, time 14 day, read-out: TGI
MC-38 [13] = test: Antitumor activity against mouse MC38 cells implanted in C57BL/6 mouse assessed as tumor growth inhibition at 150 mg/kg, po measured after 14 days; assay type: functional; settings: MC-38, po, 336 h, time 14 day, read-out: TGI
MC-38 [14] = test: Antitumor activity against mouse MC38 cells implanted in C57BL/6 mouse assessed as tumor growth inhibition at 300 mg/kg, po measured after 14 days; assay type: functional; settings: MC-38, po, 336 h, time 14 day, read-out: TGI
MC-38 [15] = test: Antitumor activity against mouse MC38 cells implanted in C57BL/6 mouse assessed as tumor growth inhibition at 300 mg/kg, po measured after 18 days; assay type: functional; settings: MC-38, po, 432 h, time 18 day, read-out: TGI
Outline: (§3)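 Female C57BL/6J mice, 8 weeks old, injected dorsally with 1 × 10⁶ MC38 cells in PBS. At 50 mm³, randomized to CMC-Na vehicle, 50, 150 or 300 mg/kg by daily oral gavage. Tumours measured every two days, volume = 0.5 × L × W². Sacrifice after 18 days of treatment. TGI = (1 − Vt/Vv) × 100. n = 8−10.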

MC-38 [16] = test: Antitumor activity against mouse MC38 cells implanted in C57BL/6 mouse assessed as tumor growth inhibition at 150 mg/kg, po measured after 18 days; assay type: functional; settings: MC-38, po, 432 h, time 18 day, read-out: TGI; outline: as §3
MC-38 [17] = test: Antitumor activity against PD-L1 humanized mouse MC38 cells implanted in PD-L1 humanized C57BL/6 mouse assessed as tumor growth inhibition at 50 mg/kg, po measured after 30 days; assay type: functional; settings: MC-38, po, 720 h, time 30 day, read-out: TGI
Outline: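 PD-L1-humanized C57BL/6 mice given 1 × 10⁶ MC38-hPD-L1(Tg)-mPDL1(KO) cells in the right flank. Once tumours reached 50 mm³, randomized into three groups: CMC-Na vehicle, 25 or 50 mg/kg by daily oral gavage for 30 days. TGI from mean tumour volume of treated versus vehicle groups. n = 6.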

MC-38 [18] = test: Antitumor activity against mouse MC38 cells xenografted in C57BL/6 mouse assessed as increase in NK cells at 25 mg/kg, po by flow cytometry analysis; assay type: functional, organism-based
Outline: (§4)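 Tumours taken from PD-L1-humanized mice carrying MC38-hPD-L1 tumours and dosed orally at 5 or 25 mg/kg daily. Tissue digested to single cells, red cells lysed with ACK buffer, Fc blocked. Surface stain 60 min for CD45, CD3, CD4, CD8, CD335, CD11b, Ly6G, Ly6C and F4/80, with a viability dye. Intracellular FOXP3 stain after permeabilization. Mean ± SEM, n = 7−8, one-way ANOVA.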

MC-38 [19] = test: Antitumor activity against mouse MC38 cells xenografted in C57BL/6 mouse assessed as reduction in mMDSC cells at 25 mg/kg, po by flow cytometry analysis; assay type: functional, organism-based; outline: as §4
MC-38 [20] = test: Antitumor activity against mouse MC38 cells xenografted in C57BL/6 mouse assessed as reduction in gMDSC cells at 25 mg/kg, po by flow cytometry analysis; assay type: functional, organism-based; outline: as §4
MC-38 [21] = test: Antitumor activity against mouse MC38 cells xenografted in C57BL/6 mouse assessed as change in regulatory T cells at 25 mg/kg, po by flow cytometry analysis; assay type: functional, organism-based; outline: as §4
[22] = AUC (0 to t) in C57BL/6 mouse at 2 mg/kg, iv measured upto 24 hrs by LC-MS analysis; assay type: ADME, organism-based; set-up: route intravenous, dose 2 mg/kg, time <=24; settings: in vivo; outline: as §1
[23] = Cmax in C57BL/6 mouse at 10 mg/kg, po measured upto 24 hrs by LC-MS analysis; assay type: ADME, organism-based; set-up: route oral, dose 10 mg/kg, time <=24; settings: in vivo; outline: as §1
[24] = AUC (0 to t) in C57BL/6 mouse at 10 mg/kg, po measured upto 24 hrs by LC-MS analysis; assay type: ADME, organism-based; set-up: route oral, dose 10 mg/kg, time <=24; settings: in vivo; outline: as §1
[25] = Oral bioavailability in C57BL/6 mouse at 10 mg/kg measured upto 24 hrs by LC-MS analysis; assay type: ADME, organism-based; settings: in vivo; outline: as §2
[26] = Toxicity in C57BL/6 mouse assessed as body weight loss at 2000 mg/kg, po observed for 30 days; settings: in vivo, 720 h

Sequence of Programmed cell death protein 1/Programmed cell death 1 ligand 1 (Q15116 whole entry): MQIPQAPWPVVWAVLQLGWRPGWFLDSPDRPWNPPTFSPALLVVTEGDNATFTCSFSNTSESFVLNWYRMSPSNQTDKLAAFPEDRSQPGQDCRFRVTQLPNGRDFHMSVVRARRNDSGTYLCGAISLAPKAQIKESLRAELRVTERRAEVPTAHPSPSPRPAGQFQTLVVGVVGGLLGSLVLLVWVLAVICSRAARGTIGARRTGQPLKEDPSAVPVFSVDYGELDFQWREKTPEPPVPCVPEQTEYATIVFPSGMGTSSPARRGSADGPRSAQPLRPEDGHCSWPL
Sequence of Programmed cell death protein 1/Programmed cell death 1 ligand 1 (Q9NZQ7 whole entry): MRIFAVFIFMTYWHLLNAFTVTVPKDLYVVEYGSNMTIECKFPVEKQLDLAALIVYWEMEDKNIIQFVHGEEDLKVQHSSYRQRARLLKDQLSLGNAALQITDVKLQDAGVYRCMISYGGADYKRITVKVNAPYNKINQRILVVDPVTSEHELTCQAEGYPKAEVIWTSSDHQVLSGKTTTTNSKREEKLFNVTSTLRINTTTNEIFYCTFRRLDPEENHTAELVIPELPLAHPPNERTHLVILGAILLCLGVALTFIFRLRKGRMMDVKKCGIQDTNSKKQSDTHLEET

CCOC(=O)[C@@H](CO)NCc1cc(Cl)c(OCc2cccc(-c3ccccc3)c2Br)cc1OCc1ccc2nonc2c1.Cl
IC50 [1]: 426 nM | half-life [2]: 5.02 h | clearance [3]: 23.8 mL/min/kg | half-life [4]: 3.43 h | Tmax [5]: 4 h | Cmax [6]: 488 ng/mL | Activity [7]: Non-Toxic | Activity [8]: Non-Toxic | Activity [9]: Non-Toxic | Activity [10]: Non-Toxic | Activity [11]: Non-Toxic | inhibition in vivo at 45 mg/kg (B16-F10): 70.7% | inhibition in vivo at 50 mg/kg (MC-38 [12]): 50.9% | inhibition in vivo at 150 mg/kg (MC-38 [13]): 58.2% | inhibition in vivo at 300 mg/kg (MC-38 [14]): 36.5% | inhibition in vivo at 300 mg/kg (MC-38 [15]): 48.9% | inhibition in vivo at 150 mg/kg (MC-38 [16]): 55.1% | inhibition in vivo at 50 mg/kg (MC-38 [17]): 30.8% | Activity (MC-38 [18]): Active | Activity (MC-38 [19]): Active | Activity (MC-38 [20]): Active | Activity (MC-38 [21]): inactive | AUC(0-t) at 24 h [22]: 1150 ng·h/mL | Cmax [23]: 150 ng/mL | AUC(0-t) at 24 h [24]: 444 ng·h/mL | bioavailability [25]: 7.7% | Activity [26]: Non-Toxic
